Measurements reported in ChEMBL document CHEMBL3085754, “Clicking 3'-azidothymidine into novel potent inhibitors of human immunodeficiency virus” (J Med Chem, 2013).
Activity calls are given as the source filed them. The rule behind the calls is not given here.

Tests used:
CEM-SS [1] = assay: Cytotoxicity against human CEM-SS cells assessed as cell viability at 10 uM after 6 days by MTS assay relative to control; format: cell-based; settings: 144 h
[2] = system: Human immunodeficiency virus 1; assay: Antiviral activity against Human immunodeficiency virus 1 3B infected in human CEM-SS cells assessed as inhibition of virus-induced cytopathic effect at 10 uM after 6 days by MTS assay relative to control; format: functional; settings: 144 h
[3] = system: Human immunodeficiency virus 1; assay: Ratio of EC50 for NNRTI-resistant Human immunodeficiency virus 1 to EC50 for wild type Human immunodeficiency virus 1 expressing p24; format: functional
[4] = system: Human immunodeficiency virus 1; assay: Antiviral activity against NNRTI-resistant Human immunodeficiency virus 1; format: functional, organism-based
[5] = system: Human immunodeficiency virus 1; assay: Antiviral activity against wild type Human immunodeficiency virus 1 expressing p24 infected in human HeLa P4/R5 cells preincubated for 16 hrs prior to virus infection measured after 48 hrs by beta-galactosidase-based single replication cycle assay; format: functional, organism-based; settings: Human immunodeficiency virus 1, P4/R5
How it was run: (§1)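 P4R5 indicator cells express CD4, CXCR4, CCR5 and an HIV LTR-driven β-galactosidase reporter, and were kept in DMEM/10% FBS with puromycin. Cells were seeded at 5×10^3 per well and exposed to varying drug concentrations for 16 h. They were then inoculated with 25 ng HIV-1 p24 per well. Infection was quantified 48 h post-infection by fluorescence-based β-galactosidase detection.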

[6] = Therapeutic index, ratio of CC50 for human CEM-SS cells to EC50 for Human immunodeficiency virus 1 3B; format: cell-based; settings: read-out: Ratio CC50/EC50
CEM-SS [7] = assay: Cytotoxicity against human CEM-SS cells assessed as cell viability after 6 days by MTS assay; format: cell-based; settings: cem-ss, 144 h
[8] = system: Human immunodeficiency virus 1; assay: Antiviral activity against Human immunodeficiency virus 1 3B infected in human CEM-SS cells assessed as inhibition of virus-induced cytopathic effect after 6 days by MTS assay; format: functional, organism-based; settings: 144 h
[9] = system: Human immunodeficiency virus 1; assay: Antiviral activity against wild type Human immunodeficiency virus 1 expressing p24 infected in human HeLa P4/R5 cells up to 10 uM preincubated for 16 hrs prior to virus infection measured after 48 hrs by beta-galactosidase-based single replication cycle assay; format: functional, organism-based; how it was run: as §1
[10] = molecular target: Human immunodeficiency virus type 1 reverse transcriptase (Human immunodeficiency virus 1) (UniProt Q72547); assay: Binding affinity to HIV1 reverse transcriptase assessed as compound incorporation into DNA by primer extension assay

SMILES | Activity (CEM-SS [1]) [%] | inhibition at 10 µM [2] [%] | other results
Cc1cn([C@H]2C[C@H](n3nncc3CO)[C@@H](CO)O2)c(=O)[nH]c1=O | 100 | 0 | –
COC(=O)C(Cc1ccc(OCc2cnnn2[C@H]2C[C@H](n3cc(C)c(=O)[nH]c3=O)O[C@@H]2CO)cc1)NC(=O)OC(C)(C)C (stereo partly drawn) | 90 | 17 | –
Cc1cn([C@H]2C[C@H](n3nncc3COc3ccc4ccccc4c3)[C@@H](CO)O2)c(=O)[nH]c1=O | 95 | 88 | Ratio EC50 [3]: <0.5; EC50 [4]: 2.4 µM; EC50 [5]: > 5 µM; selectivity ratio [6]: 37; CC50 (CEM-SS [7]): 70 µM; EC50 [8]: 1.9 µM
Cc1cn([C@H]2C[C@H](n3nncc3C3(O)c4ccccc4-c4ccccc43)[C@@H](CO)O2)c(=O)[nH]c1=O | 97 | 0 | –
Cc1cn([C@H]2C[C@H](n3nncc3-c3ccc4[nH]ccc4c3)[C@@H](CO)O2)c(=O)[nH]c1=O | 82 | 12 | –
Cc1cn([C@H]2C[C@H](n3nncc3-c3ccc(Cl)cc3)[C@@H](CO)O2)c(=O)[nH]c1=O | 100 | 23 | –
Cc1cn([C@H]2C[C@H](n3nncc3-c3ccc(Cl)c(Cl)c3)[C@@H](CO)O2)c(=O)[nH]c1=O | 100 | 31 | Activity [9]: inactive
Cc1cn([C@H]2C[C@H](n3nncc3COc3ccccc3)[C@@H](CO)O2)c(=O)[nH]c1=O | 100 | 51 | –
Cc1cn([C@H]2C[C@H](n3nncc3-c3ccc4ccccc4c3)[C@@H](CO)O2)c(=O)[nH]c1=O | 100 | 37 | –
Cc1cn([C@H]2C[C@H](n3cc(-c4ccc(Cl)cc4)nn3)[C@@H](CO)O2)c(=O)[nH]c1=O | 100 | 0 | –
Cc1cn([C@H]2C[C@H](n3cc(C4CCCCC4)nn3)[C@@H](CO)O2)c(=O)[nH]c1=O | 100 | 0 | –
Cc1cn([C@H]2C[C@H](n3nncc3COc3cccc4ccccc34)[C@@H](CO)O2)c(=O)[nH]c1=O | 93 | 42 | Activity [9]: inactive
Cc1cn([C@H]2C[C@H](n3cc(-c4ccccc4)nn3)[C@@H](CO)O2)c(=O)[nH]c1=O | 100 | 24 | –
COc1ccc2ccc(OCc3cnnn3[C@H]3C[C@H](n4cc(C)c(=O)[nH]c4=O)O[C@@H]3CO)cc2c1 | 99 | 10 | –
Cc1cn([C@H]2C[C@H](n3cc(C4(O)c5ccccc5-c5ccccc54)nn3)[C@@H](CO)O2)c(=O)[nH]c1=O | 100 | 11 | –
Cc1cn([C@H]2C[C@H](n3nncc3-c3ccnc4ccccc34)[C@@H](CO)O2)c(=O)[nH]c1=O | 94 | 74 | –
Cc1cn([C@H]2C[C@H](n3nncc3-c3cc4ccccc4c4ccccc34)[C@@H](CO)O2)c(=O)[nH]c1=O | 100 | 100 | EC50 [5]: > 5 µM; selectivity ratio [6]: 210; CC50 (CEM-SS [7]): 21 µM; EC50 [8]: 0.1 µM
Cc1cn([C@H]2C[C@H](n3cc(C4CC4)nn3)[C@@H](CO)O2)c(=O)[nH]c1=O | 100 | 1 | –
Cc1cn([C@H]2C[C@H](n3nncc3-c3ccccc3)[C@@H](CO)O2)c(=O)[nH]c1=O | 100 | 44 | –
COc1ccc2cc(-c3cn([C@H]4C[C@H](n5cc(C)c(=O)[nH]c5=O)O[C@@H]4CO)nn3)ccc2c1 | 95 | 35 | –
Cc1cn([C@H]2C[C@H](n3cc(-c4cc5ccccc5c5ccccc45)nn3)[C@@H](CO)O2)c(=O)[nH]c1=O | 100 | 42 | Ratio EC50 [3]: 0.2; EC50 [4]: 1 µM; EC50 [5]: 4.7 µM

SMILES | Activity (CEM-SS [1]) [%] | inhibition at 10 µM [2] [%] | other results
Cc1cn([C@H]2C[C@H](n3cc(-c4ccc5ccccc5c4)nn3)[C@@H](CO)O2)c(=O)[nH]c1=O | 98 | 33 | Ratio EC50 [3]: 0.3; EC50 [4]: 2.1 µM; EC50 [5]: 7.2 µM
Cc1cn([C@H]2C[C@H](N=[N+]=[N-])[C@@H](COP(=O)(O)OP(=O)(O)OP(=O)(O)O)O2)c(=O)[nH]c1=O | – | – | Activity [10]: Active
Cc1cn([C@H]2C[C@H](n3cc(COc4cccc5ccccc45)nn3)[C@@H](CO)O2)c(=O)[nH]c1=O | 100 | 5 | –
COc1ccc2ccc(OCc3cn([C@H]4C[C@H](n5cc(C)c(=O)[nH]c5=O)O[C@@H]4CO)nn3)cc2c1 | 100 | 0 | –
Cc1cn([C@H]2C[C@H](n3cc(-c4ccnc5ccccc45)nn3)[C@@H](CO)O2)c(=O)[nH]c1=O | 100 | 44 | –
COC(=O)C(Cc1ccc(OCc2cn([C@H]3C[C@H](n4cc(C)c(=O)[nH]c4=O)O[C@@H]3CO)nn2)cc1)NC(=O)OC(C)(C)C (stereo partly drawn) | 99 | 0 | –
Cc1cn([C@H]2C[C@H](n3nncc3-c3ccc(-c4ccccc4)cc3)[C@@H](CO)O2)c(=O)[nH]c1=O | 80 | 63 | Activity [9]: inactive
Cc1cn([C@H]2C[C@H](n3cc(-c4ccc5[nH]ccc5c4)nn3)[C@@H](CO)O2)c(=O)[nH]c1=O | 100 | 35 | –
COc1ccc2cc(-c3cnnn3[C@H]3C[C@H](n4cc(C)c(=O)[nH]c4=O)O[C@@H]3CO)ccc2c1 | 100 | 43 | Ratio EC50 [3]: 0.4; EC50 [4]: 1.8 µM; EC50 [5]: 4.1 µM
Cc1cn([C@H]2C[C@H](n3cc(-c4ccc(Oc5ccccc5)cc4)nn3)[C@@H](CO)O2)c(=O)[nH]c1=O | 100 | 0 | –
Cc1cn([C@H]2C[C@H](n3cc(CO)nn3)[C@@H](CO)O2)c(=O)[nH]c1=O | 100 | 5 | –
COc1ccc2cc(OCc3cn([C@H]4C[C@H](n5cc(C)c(=O)[nH]c5=O)O[C@@H]4CO)nn3)ccc2c1 | 100 | 0 | –
Cc1cn([C@H]2C[C@H](n3cc(COc4ccc5ccccc5c4)nn3)[C@@H](CO)O2)c(=O)[nH]c1=O | 100 | 0 | –
Cc1cn([C@H]2C[C@H](n3cc(COc4ccccc4)nn3)[C@@H](CO)O2)c(=O)[nH]c1=O | 85 | 7 | –
Cc1cn([C@H]2C[C@H](n3nncc3-c3ccc(Oc4ccccc4)cc3)[C@@H](CO)O2)c(=O)[nH]c1=O | 97 | 67 | Activity [9]: inactive
Cc1cn([C@H]2C[C@H](n3cc(-c4ccc(Cl)c(Cl)c4)nn3)[C@@H](CO)O2)c(=O)[nH]c1=O | 100 | 6 | –
Cc1cn([C@H]2C[C@H](n3nncc3C3CC3)[C@@H](CO)O2)c(=O)[nH]c1=O | 100 | 17 | –
COc1ccc2cc(OCc3cnnn3[C@H]3C[C@H](n4cc(C)c(=O)[nH]c4=O)O[C@@H]3CO)ccc2c1 | 100 | 57 | Activity [9]: inactive
Cc1cn([C@H]2C[C@H](n3cc(-c4ccc(-c5ccccc5)cc4)nn3)[C@@H](CO)O2)c(=O)[nH]c1=O | 88 | 91 | –
Cc1cn([C@H]2C[C@H](n3nncc3C3CCCCC3)[C@@H](CO)O2)c(=O)[nH]c1=O | 88 | 43 | Activity [9]: inactive
Cc1cn([C@H]2C[C@H](n3cc(-c4cccc5ccccc45)nn3)[C@@H](CO)O2)c(=O)[nH]c1=O | 100 | 1 | –
